Results taken from ChEMBL document CHEMBL1150789, “Antiplasmodial activity of aryltetralone lignans from Holostylis reniformis” (Antimicrob Agents Chemother, 2007).

How the values were obtained:
[1] = Toxicity against human HepG2A16 cells assessed as cell death at 450 ug/ml by MTT method; format: cell-based
Plasmodium falciparum = test: Antiplasmodial activity growth inhibition of chloroquine-resistant Plasmodium falciparum BHz 26/86 after 72 hrs; format: functional, organism-based; conditions: BHz 26/86, 72 h
How it was run: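 Chloroquine-resistant Amazon isolate in continuous culture on human AB+ or A+ erythrocytes, RPMI 1640 + 10% human serum. Sorbitol-synchronized trophozoites at 1–2% parasitemia, 2.5% hematocrit. Compounds in 0.02% Tween 20, tested at 0.02 to 20 μM, 37°C. Growth inhibition versus drug-free control from blinded smear reading. IC50/IC90 by linear interpolation. Triplicate, three repeats.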

**Q.** Which results are given for COc1cc2c(cc1OC)[C@@H](c1ccc3c(c1)OCO3)[C@H](C)[C@H](C)C2=O?
**A.** Activity [1]: 30%; IC50 (Plasmodium falciparum): > 140000 nM; IC90 (Plasmodium falciparum): > 140000 nM

**Q.** Which results are given for COc1cc2c(cc1OC)[C@@H](c1ccc3c(c1)OCO3)[C@@H](C)[C@H](C)C2=O?
**A.** Activity [1]: 30%; IC50 (Plasmodium falciparum): 260 nM; IC90 (Plasmodium falciparum): 3350 nM

**Q.** With COc1ccc([C@@H]2c3cc(OC)c(OC)cc3C(=O)[C@@H](C)[C@@H]2C)cc1OC as the compound, how does the Activity [1] read?
**A.** The Activity was 30%.

**Q.** What about the IC50 (Plasmodium falciparum) of the same compound?
**A.** The IC50 was 320 nM.

**Q.** What about the IC90 (Plasmodium falciparum) of the same compound?
**A.** The IC90 was 4600 nM.

**Q.** For COc1ccc([C@@H]2c3cc(OC)c(OC)cc3C(=O)[C@H](C)[C@H]2C)cc1OC, which Activity [1] is on record?
**A.** The Activity was 30%.

**Q.** And the IC50 (Plasmodium falciparum)?
**A.** The IC50 was 200 nM.

**Q.** What about the IC90 (Plasmodium falciparum) of the same compound?
**A.** Its IC90 is 3000 nM.

**Q.** Which results are given for COc1ccc([C@@H]2c3cc(OC)c(OC)cc3C(=O)[C@@H](C)[C@H]2C)cc1OC?
**A.** Activity [1]: 30%; IC50 (Plasmodium falciparum): 630 nM; IC90 (Plasmodium falciparum): 2610 nM

**Q.** Which Activity [1] does the source give for COc1ccc([C@@H]2c3cc4c(cc3C(=O)[C@@H](C)[C@H]2C)OCO4)cc1OC here?
**A.** Its Activity is 30%.

**Q.** What about the IC50 (Plasmodium falciparum) of the same compound?
**A.** Its IC50 is 8000 nM.

**Q.** And the IC90 (Plasmodium falciparum)?
**A.** The IC90 was 19700 nM.

**Q.** With CCN(CC)CCCC(C)Nc1ccnc2cc(Cl)ccc12 (centres undefined) [CHLOROQUINE] as the compound, how does the IC90 (Plasmodium falciparum) read?
**A.** Its IC90 is 700 nM.
